Assay [1] in a line: Displacement of [3H]strychnine from strychnine-sensitive glycine receptor in rat spinal cord. (Loss of bound radioactivity is the signal in a displacement assay; it reports binding, not function.)
Assay [2] has as its target GABA-A receptor; anion channel. As to the kind of experiment: Displacement of [3H]muscimol from GABA-A receptor in Sprague-Dawley rat cerebral cortex. The format is tissue-based. A digest of the protocol: (§1)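 Synaptic membranes from adult rat tissue (cerebral cortex or spinal cord–brainstem) incubated with 5 nM [3H]muscimol plus increasing competitor concentrations in 50 mM Tris-citrate, pH 7.1, 30 min at 4 °C. Bound ligand separated by rapid filtration through glass fiber filters, three washes with ice-cold buffer, scintillation counting. Nonspecific binding defined with 200 µM unlabeled GABA. Mean of three experiments in triplicate.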

Assay [3] has as its target GABA-A receptor; anion channel. As to the kind of experiment: Displacement of [3H]muscimol from GABA-A receptor in Sprague-Dawley rat spinal cord. The format is protein-complex assay. A digest of the protocol: as §1

pIC50: −log10 of the molar value.

One may read the pIC50 as the negative decadic logarithm of the IC50, by convention in mol/L. A high value points to a small IC50. Consider `COc1c(N[C@@H]2O[C@@H](C)[C@@H](O)[C@@H](O)[C@@H]2O)cc2c(c1OC)-c1ccc(SC)c(=O)cc1[C@@H](NC(C)=O)CC2`, for which the pIC50 in assay [1] was 5.38; in assay [2], 4.98; in assay [3], 5.23.
Regarding `NCC(=O)O` [GLYCINE], the pIC50 in assay [1] is 4.80.
As for `COc1c(NC2OC[C@@H](O)[C@H](O)[C@H]2O)cc2c(c1OC)-c1ccc(SC)c(=O)cc1[C@@H](NC(C)=O)CC2` (some centres undefined), the pIC50 in assay [1] was 5.48; in assay [2], 5.15; in assay [3], 5.48.
As for `COc1c(O[C@@H]2O[C@H](CO)[C@@H](O)[C@H](O)[C@H]2O)cc2c(c1OC)-c1ccc(SC)c(=O)cc1[C@@H](NC(C)=O)CC2` [THIOCOLCHICOSIDE], the pIC50 in assay [1] is 5.82; in assay [2], 5.47; in assay [3] it was 5.72.
Take `COc1c(N[C@H]2O[C@@H](C)[C@H](O)[C@@H](O)[C@H]2O)cc2c(c1OC)-c1ccc(SC)c(=O)cc1[C@@H](NC(C)=O)CC2`: the figures for the pIC50 in assay [1], in assay [2] and in assay [3] were 5.34, less than 4.00 and 5.42, respectively.
Consider `COc1c(N[C@@H]2O[C@H](CO)[C@@H](O)[C@H](O)[C@@H]2O)cc2c(c1OC)-c1ccc(SC)c(=O)cc1[C@@H](NC(C)=O)CC2`, for which the pIC50 was 4.88 in assay [1], less than 4.00 in assay [2] and 4.95 in assay [3].
In the case of `COc1c(NC2O[C@H](CO)[C@@H](O)[C@H](O)[C@H]2O)cc2c(c1OC)-c1ccc(SC)c(=O)cc1[C@@H](NC(C)=O)CC2` (some centres undefined), the pIC50 in assay [1] was 4.97; in assay [2] it was 4.74; in assay [3], 4.95.
Taken in the same sequence, the figures for `COc1c(N)cc2c(c1OC)-c1ccc(SC)c(=O)cc1[C@@H](NC(C)=O)CC2` were 4.40, 5.27 and 5.72.
With `COc1c(NC2OC[C@@H](O)[C@@H](O)[C@@H]2O)cc2c(c1OC)-c1ccc(SC)c(=O)cc1[C@@H](NC(C)=O)CC2` (some centres undefined), the pIC50 in assay [1] was 5.07; in assay [2], 4.75; in assay [3], 4.98.
Compound `O=C1C[C@@H]2OCC=C3CN4CC[C@]56c7ccccc7N1[C@H]5[C@H]2[C@H]3C[C@H]46` [STRYCHNINE] showed a pIC50 in assay [1] of 7.85.
Consider `COc1c(NC2OC[C@@H](O)[C@H](O)[C@@H]2O)cc2c(c1OC)-c1ccc(SC)c(=O)cc1[C@@H](NC(C)=O)CC2` (some centres undefined), for which the pIC50 was 5.39 in assay [1], 5.01 in assay [2] and 5.40 in assay [3].

These data come from ChEMBL document CHEMBL1146873, “3-demethoxy-3-glycosylaminothiocolchicines: Synthesis of a new class of putative muscle relaxant compounds” (J Med Chem, 2006).
